bCat nuc transl: modulators of beta-catenin nuclear translocation, primary screen, imaging, HeLa cells, immunofluorescence, high-content; nuclear translocation activity, % at 5 µM; 190,000 tested, 0.3% active; AID 1665, 2009;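 active means nuclear translocation activity above 50% at 5 µM, with a well cell count of 50 or more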;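 further: per-cell ratio of nuclear to cytoplasmic median beta-catenin stain intensity; plate controls were DMSO negative control for no effect and GSK-3 inhibitor IX positive control for full effect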
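System: HeLa cells, endogenous beta-catenin; compound dosing: 5 µM primary single dose, 0.1% DMSO, 0.02–20 µM confirmation series; incubation: 24 h compound exposure at 37°C, 5% CO2; signal: beta-catenin immunofluorescence imaging with DAPI; evaluation: % activation, nuclear-to-cytoplasmic median beta-catenin signal ratio per cell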
MT stabilizer: microtubule stabilizers in HeLa cells, primary screen, imaging, high-content imaging; HeLa tubulin immunostaining HCS, 24 h; share of cells brighter than vehicle mean+2SD; % tubulin-high responders, % at 10 µM; AID 2205, 2009; 200,000 tested, 0.83% active;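 active means plate Z-score above 3 for both tubulin-high and condensed-nucleus cell shares, with cell loss under 80%, at 10 µM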;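 further: anti alpha tubulin signal scored within the nucleus-defined area of each cell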
KLF5 inh: KLF5 expression inhibitors, primary screen, DLD-1 cells, luminescence. DLD-1 KLF5 promoter-luciferase reporter. inhibition, % at 5 µM. 290,000 tested, 0.23% active;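 active means inhibition above a per-plate limit of that plate's mean compound inhibition plus 3 SD, cut at about 60% in these data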;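 further: 0% = DMSO wells and 100% = LY294002 at 200 µM; higher means less KLF5 promoter-driven luciferase light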
Ba/F3 V617F tox: reduced viability of JAK2V617F-dependent Ba/F3 cells, primary screen, JAK2V617F inhibitor project, cell-based, Ba/F3 EpoR-JAK2V617F, luminescence; ATP luminescence; inhibition, % at 5.6 µM; 220,000 tested, 1.1% active; AID 1446, 2008;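 active means inhibition above the campaign mean plus 3 SD over all tested compounds, cut at about 24% in these data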;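 further: cytokine-independent growth of Ba/F3 cells driven by EpoR plus mutant JAK2; 0% = DMSO-treated cells and 100% = JAK inhibitor I control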
BaF3 tox: parental Ba/F3 cell viability inhibition, counter-screen for JAK2V617F inhibitor project, murine pro-B, CellTiter-Glo luminescence. CellTiter-Glo ATP luminescence. inhibition, % at 5.6 µM. 220,000 tested, 1.1% active;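 active means inhibition above a per-campaign cutoff, the mean inhibition of all tested compounds plus 3 SD, cut at about 27% in these data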;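 further: 0% = DMSO wells and 100% = JAK Inhibitor I control wells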
IEC-6 cytotox: cytotoxicity in IEC-6 intestinal epithelial cells, primary screen, cytotoxicity control for KLF5 inhibitor project, cell-based, luminescence. IEC-6 cytotoxicity, luminescence viability. inhibition, % at 5 µM. 290,000 tested, 0.78% active; in the data active means inhibition above about 22%;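 further: 0% = plate median of test compound wells and 100% = cytotoxic reference compound wells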
* hit, by the source's call; ? = inconclusive; . = no result given. A selection: hits, their analogues and other compounds. The true share with any hit is near 2.1%.

SMILES | bCat nuc transl | MT stabilizer | KLF5 inh | Ba/F3 V617F tox | BaF3 tox | IEC-6 cytotox
COc1ccc(N2CC(C(=O)Nc3ncccc3C)CC2=O)cc1 (configuration not stated) | -2 | 3 | -4 | -3 | 101* | -6
CCOc1ccc(N2C(=O)C(CC(=O)Nc3ccccc3)N(Cc3ccccn3)C2=S)cc1 (configuration not stated) | . | 3 | 33 | 7 | 27* | 6
CCOc1ccc2nc(NC(=O)c3ccc(OCC4CCCO4)cc3)sc2c1 (configuration not stated) | -3 | 5 | -57 | 56* | 60* | -5
Cc1ccccc1NC(=O)C1CC(=O)OC12CCOC(C)(C)C2 (configuration not stated) | -2 | 3 | -22 | -5 | 1 | -7
COc1ccc(NC(=O)O/N=C/c2ccc(Br)cc2)cc1 | . | . | -13 | . | . | -4
COc1ccc(C2=NOC(C(=O)Nc3cccnc3Cl)C2)cc1 (configuration not stated) | 0 | 2 | -3 | 2 | 0 | -5
C=CCn1c(SCC(=O)Nc2ccccc2OC)nnc1-c1ccccn1 | -1 | 24* | 2 | -1 | 4 | 0
COc1cc(/C=C2\SC(=N)N(c3ccc(F)cc3)C2=O)ccc1O | 2 | 10* | -19 | 0 | 4 | 12
Cc1cc(C)cc(NC2=NC3(CCCCC3)N=C(N)N2)c1 | 9 | 47* | 5 | 6 | 15 | 13
COc1ccc(C(=O)NC(=S)Nc2cccc(S(=O)(=O)N3CCOCC3)c2)cc1 | 0 | 22* | 8 | 0 | 8 | 11
CN(C)c1ccc(CNc2nc3ccccc3s2)cc1 | . | . | 64* | . | . | -7
COc1cc(CSc2nnnn2-c2ccc(C)cc2)cc(OC)c1OC | 0 | 6 | -18 | 35* | 53* | 3
CCCCOc1ccc(C(=O)C(CN2CCOCC2)c2ccccc2)cc1 (configuration not stated) | ? | 5 | -11 | 12 | 4 | 1
CCOc1ccc(/C=N/NC(=O)c2[nH]ncc2Br)c(O)c1 | 1 | 3 | -16 | 21 | 7 | 29*
CC1CCc2cc(F)ccc2N1C(=O)CN1C(=O)c2ccccc2C1=O (configuration not stated) | . | 4 | 0 | 3 | 2 | 6
O=C(c1cccc(S(=O)(=O)N2CCCCCC2)c1)N1CCN(c2ccccc2)CC1 | 0 | 4 | -1 | -1 | 5 | 0
CCCCOCCCNc1ncnc2c1[nH]c1ccccc12 | -1 | 2 | -28 | 64* | 61* | 14
CCOc1ccc(Br)cc1S(=O)(=O)N1CC(C)OC(C)C1 (configuration not stated) | -1 | 2 | -9 | -4 | 3 | 4
COC(=O)c1ccccc1NC(=O)CN(c1ccc(OC)cc1)S(C)(=O)=O | 2 | 29* | -4 | 1 | 5 | -1
Cc1cc(=O)[nH]c(N/N=C/c2cc(C)n(CC(F)(F)F)c2C)n1 | 0 | . | 12 | 76* | 32* | 0
O=C(CSc1ncnc2nc[nH]c12)Nc1nnc(SCc2ccc(Cl)c(Cl)c2)s1 | 0 | 4 | 7 | 5 | 28* | 5
Cc1cc(NCc2ccccn2)n2nc(C)c(-c3ccc(Cl)cc3)c2n1 | 2 | . | -6 | -1 | 0 | 12
CCOC(=O)CC(NC(=O)CCc1c(C)nc2ncnn2c1C)c1ccc(OC(C)C)cc1 (configuration not stated) | -1 | 2 | -7 | 2 | 2 | 3
CC(NC(=O)c1cccc(Cn2cc([N+](=O)[O-])cn2)c1)c1ccc(C(C)(C)C)cc1 (configuration not stated) | . | 46* | -19 | 2 | 6 | -1
OC(COc1ccccc1)CN1CCCCCC1 (configuration not stated) | 0 | 2 | 5 | 0 | 81* | 11
SMILES | bCat nuc transl | MT stabilizer | KLF5 inh | Ba/F3 V617F tox | BaF3 tox | IEC-6 cytotox
c1ccc(-c2nnc3n2CCCC3)cc1 | 1 | 3 | -4 | 1 | 10 | -6
CC(C(=O)Nc1cccc(S(=O)(=O)N2CCOCC2)c1)N1CCN(C/C=C/c2ccccc2)CC1 (configuration not stated) | -3 | 2 | -15 | 28* | 30* | -7
Cc1ccc(S(=O)(=O)N2CCOC2CNC(=O)C(=O)NCc2ccc(Cl)cc2)cc1 (configuration not stated) | . | . | -3 | . | . | 3
CCC1Oc2ccc(C)cc2N(CC(=O)NCc2ccco2)C1=O (configuration not stated) | 1 | 1 | -26 | 1 | 90* | -1
COc1ccccc1-c1ccc(SCc2ccc([N+](=O)[O-])cc2)nn1 | 1 | 3 | -14 | -1 | 2 | 0
O=C(CCn1nc(-c2ccc(Cl)cc2)ccc1=O)N1CCN(c2ccc(F)cc2)CC1 | . | . | -14 | . | . | 4
COc1ccccc1N1CCN(S(=O)(=O)c2ccc(-c3cnc(C4CC4)o3)cc2)CC1 | . | . | -18 | . | . | 0
CCOc1ccc(NS(=O)(=O)c2ccc(C(=O)N3CCCCC3)cc2)cc1 | . | . | -25 | . | . | 3
CC(=O)Nc1ccc2c(c1)ncn2C | -3 | 4 | -27 | 3 | 3 | -1
O=C(CSc1nc(-c2ccccc2)c(-c2ccccc2)[nH]1)NCCN1C(=O)CSC1=O | 7 | 19* | 7 | -3 | 3 | 1
CC(C)c1nc(SCC(=O)Nc2ccc3c(c2)OCCO3)c2c(=O)n(C)c(=O)n(C)c2n1 | 2 | 22* | -12 | -2 | 0 | 1
Cc1sc2ncnc(NCCc3ccc(S(N)(=O)=O)cc3)c2c1C | 3 | 2 | -41 | 51* | 58* | 18
COc1ccc(/C=N/NC(=O)c2cccnc2)cc1CN1CCc2ccccc2C1 | 0 | . | -10 | -2 | 2 | 1
CC1CC(=O)c2c(cc3c(-c4c(O)cc(O)c5c(O)c6c(cc45)OC(C)CC6=O)c(O)cc(O)c3c2O)O1 (configuration not stated) | -3 | 32* | -28 | 3 | -9 | -8
CCN(CC)C(=O)c1[nH]cnc1C(=O)NCC(=O)OCc1ccccc1 | . | . | -7 | . | . | -3
CN1CCc2c(n(CC(O)CNCc3ccccc3)c3ccccc23)C1=O (configuration not stated) | 1 | 5 | 14 | 1 | -6 | 9
C=CCc1cccc(/C=N/NC(=O)c2ccccc2Br)c1O | 3 | 4 | -35 | -3 | 4 | 22
COc1ccc(C(=O)c2cc([N+](=O)[O-])ccc2N2CCCC2)cc1 | -4 | 20* | -5 | 5 | 13 | -4
O=C(COc1ccccc1-c1ccccc1)N/N=C/c1ccc2ccccc2c1 | 131* | 5 | -11 | -1 | 4 | -2
CC1Cc2ccccc2N1C(=O)CN1C(=O)CN(C)C(=O)c2ccccc21 (configuration not stated) | -5 | 2 | 13 | -1 | 0 | 6
Cc1cccc(/C=N\NC(=O)c2ccccc2-n2cccc2)c1 | -2 | 3 | -17 | 2 | 2 | 6

Screening data as filed in PubChem BioAssay.
